PubChem BioAssay AID623869 (Vanderbilt High Throughput Screening Facility, 2012)
The campaign covered roughly 2,100 compounds. About 75 (4%) were called active.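 The calls were made as follows: active = calcium fluorescence trace judged by eye to show a response, as agonist, enhancer of the glutamate response, or inhibitor; inactive = trace judged by eye to show no response.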 What follows is part of a selection rich in actives, with near analogues and random picks from the rest.

biological target: Metabotropic glutamate receptor 8 (Rattus norvegicus) (UniProt P70579); experiment: rat mGlu8 modulation via Gqi9 calcium signal, confirmation, counter-screen for GIRK activator project, cell-based, HEK293 rmGlu8, Gqi9 chimera, Fluo-4 calcium (AID 623869); settings: HEK293 rmGlu8/Gqi9 calcium flux, Fluo-4 fluorescence; glutamate at EC20 added after compound
Outline: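 System – HEK-293 cells stably expressing rat mGlu8, plus transient chimeric Gqi9 · Medium – HEPES-buffered HBSS, pH 7.4 · Also added – EC20 glutamate · Compound – one dose, 20 µM addition solution, 0.2% DMSO · Times – compound 4 min before glutamate, then 2 min recording · Measured by – Fluo-4 calcium fluorescence sampled at 1 Hz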

Sequence of Metabotropic glutamate receptor 8 (Rattus norvegicus) (P70579 whole entry, looked up): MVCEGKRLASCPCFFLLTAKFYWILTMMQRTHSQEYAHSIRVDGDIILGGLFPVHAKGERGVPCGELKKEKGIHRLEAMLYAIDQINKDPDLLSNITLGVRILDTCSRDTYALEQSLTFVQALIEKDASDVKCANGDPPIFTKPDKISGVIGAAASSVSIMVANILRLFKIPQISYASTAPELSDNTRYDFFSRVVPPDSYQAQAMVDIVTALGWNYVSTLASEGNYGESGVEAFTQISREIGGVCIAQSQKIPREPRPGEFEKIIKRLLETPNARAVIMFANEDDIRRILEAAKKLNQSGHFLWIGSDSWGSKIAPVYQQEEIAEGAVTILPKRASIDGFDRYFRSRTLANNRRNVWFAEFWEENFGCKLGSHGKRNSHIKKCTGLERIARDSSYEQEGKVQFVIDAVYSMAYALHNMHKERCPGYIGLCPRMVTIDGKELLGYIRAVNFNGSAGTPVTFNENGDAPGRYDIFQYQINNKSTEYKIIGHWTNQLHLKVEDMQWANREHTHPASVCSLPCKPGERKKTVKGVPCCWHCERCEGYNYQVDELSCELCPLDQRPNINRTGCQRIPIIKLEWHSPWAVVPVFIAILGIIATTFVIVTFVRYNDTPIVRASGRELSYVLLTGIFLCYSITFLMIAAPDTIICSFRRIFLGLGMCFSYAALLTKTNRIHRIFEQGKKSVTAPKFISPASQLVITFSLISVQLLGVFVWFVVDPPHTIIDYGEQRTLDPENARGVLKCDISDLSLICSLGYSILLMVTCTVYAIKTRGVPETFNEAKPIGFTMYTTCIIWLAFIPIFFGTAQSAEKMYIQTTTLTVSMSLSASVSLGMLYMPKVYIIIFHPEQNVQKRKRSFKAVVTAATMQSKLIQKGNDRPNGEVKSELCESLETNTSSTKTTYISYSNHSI

Row | Structure (SMILES) | outcome
1 | FC(F)(F)c1cnc(NNC(=S)Nc2ccccc2Cl)c(Cl)c1 | active; 1
2 | FC(F)(F)c1cccc(NC(=S)NC2CCCC2)c1 | active; -1
3 | O=C1NC(=O)/C(=C\c2ccccc2Oc2ccc(F)c(F)c2)S1 | inactive; 0
4 | Cn1c(=O)c2c(nc3sccn32)n(C)c1=O | inactive; 0
5 | CCCOc1ccc(C(=O)NNC(=S)NC(=O)CC)cc1 | inactive; 0
6 | Cc1ccc(NC(=S)NNc2ncc(C(F)(F)F)cc2Cl)c(C)c1 | inactive; 0
7 | COc1cc(/C=C2/SC(=S)NC2=O)ccc1OS(=O)(=O)c1ccc(C)cc1 | inactive; 0
8 | O=C(Nc1ccc2[nH]c(=S)sc2c1)c1ccccc1 | inactive; 0
9 | COc1ccc(-c2nnc3sc(C4CCCCC4)nn23)cc1OC | active; 2
10 | O=C(CNC(=S)NC(=O)c1cccs1)c1ccccc1 | inactive; 0
11 | Oc1c(C=NCc2ccncc2)sc2ccccc12 | active; 2
12 | Cc1cc(NC(=O)CSc2nc3ccccc3c(=O)n2Cc2ccccc2)no1 | inactive; 0
13 | CCc1nc(N2CCOCC2)c(C#N)c2c1CCCC2 | active; 2
14 | Cc1ccccc1C(=O)NNC(=O)C(=O)Nc1cccc(Cl)c1C | inactive; 0
15 | Cc1cc(C)c2nc(SCC(=O)NCCC3=CCCCC3)cc(C)c2c1 | inactive; 0
16 | O=C(NC(=S)Nc1ccc(Oc2ccc(Cl)cc2)cc1)c1ccccc1 | inactive; 0
17 | O=C(NC(=S)N1CCCc2ccccc21)c1ccc(Cl)cc1 | inactive; 0
18 | COc1ccc2nc(/N=C/c3c(C)[nH]n(-c4ccc(C)cc4C)c3=O)sc2c1 | inactive; 2
19 | Cc1ccccc1NC(=S)NNC(=O)c1csc2c1CCC(C)C2 (centres undefined) | inactive; 0
20 | CCCCNC(=S)NC(=O)c1ccc(Cl)cc1Cl | inactive; 0
21 | COC(=O)c1ccccc1NC(=O)Nc1cnccn1 | inactive; 0
22 | COc1cc(NC(=O)C(=O)NNC(=O)C2CCCCC2)c(OC)cc1Cl | inactive; 0
23 | CCC1(c2ccc(Cl)cc2)NC(=S)N(c2ccccc2)N1 (centres undefined) | inactive; 0

Row | Structure (SMILES) | outcome
24 | N#C/C(=C/C=C/c1ccccc1)C(=O)Nc1ccccc1 | inactive; 0
25 | CCn1nc(C(=O)OCC(=O)N2CCc3ccccc32)c2ccccc2c1=O | inactive; 0
26 | O=C(N/N=C\c1cc(Br)c(Br)o1)c1cncc(Br)c1 | inactive; 0
27 | COC(=O)c1ccccc1NC(=S)NC(=O)COc1ccc(C)cc1 | inactive; 0
28 | CC(C)CNC(=S)Nc1ccc(Oc2ccccc2)cc1 | active; 2
29 | COc1ccccc1C1=Nn2c(nnc2C2CCCCC2)SC1 | inactive; 0
30 | COc1cc(-c2nnc(CSc3nc4ccccc4s3)o2)cc(OC)c1OC | inactive; 0
31 | Cc1ccccc1C(=O)NC(=S)NCCc1ccccc1 | active; -1
32 | COc1ccc(NC(=O)C(=O)NNC(=O)c2cccs2)cc1 | inactive; 0
33 | CSc1nc(-c2ccccc2)[nH]c(=S)c1C(C)=O | inactive; 0
34 | CCC1c2ccc(C)n2CCN1C(=O)Nc1ccccc1C(=O)OC (centres undefined) | active; 2
35 | CCc1ccc(NC(=S)NNC(=O)c2ccccc2OC(F)F)cc1 | inactive; 0
36 | CCCc1cc(-c2n[nH]c(=S)n2CC(C)C)cs1 | inactive; 0
37 | CC(C)(C)c1ccc(C(=O)NC(=S)Nc2nc3c(s2)CCCC3)cc1 | active; 2
38 | FC(F)(F)Oc1ccc(NC(=S)NCc2ccccc2)cc1 | inactive; 4
39 | CCOc1ccc(-c2nnc(NC(=O)c3ccc(OCC(C)C)c(OC)c3)o2)cc1 | inactive; 0
40 | CCCCOC(=O)c1ccc(NC(=S)NC(=O)c2c(Cl)cnn2CC)cc1 | inactive; 0
41 | O=C(Nc1nc(-c2ccccc2)c(-c2ccccc2)o1)c1ccc(F)cc1 | inactive; 0
42 | O=S(=O)(Nc1ccccc1N1CCCCC1)c1ccc(Cl)s1 | inactive; 0
43 | O=C(NC(=S)N(CCCCO)C1CCCCC1)c1sc2ccccc2c1Cl | inactive; 0
44 | CCCN(CCC)CCCNC(=O)c1cc2c(=O)n(C)c3ccccc3c2n1C | inactive; 0
45 | COC(=O)c1ccccc1NC(=S)NC(=O)c1ccccc1 | inactive; 0
46 | Cc1ccccc1NC(=S)NC(=O)CCc1ccccc1 | inactive; 0

Row | Structure (SMILES) | outcome
47 | CCn1c(O)c(N=NC(=O)CNc2cccc(C)c2)c2ccccc21 | inactive; 0
48 | O=C(NC(=S)N1CCN(Cc2ccc3c(c2)OCO3)CC1)c1cccc(Br)c1 | inactive; 0
49 | CCCCN(CCCC)C(=S)NC(=O)C(C)(C)C | inactive; 0
50 | CCOc1ccc(-c2nc(-c3ccc(OC)c(OC)c3)no2)cc1OCC | inactive; 0
51 | Cc1ccc(Nc2cc(C)nn2-c2nc(C)cc(=O)[nH]2)cc1 | active; -1
52 | O=C(Nc1ccccc1)c1ccccc1NS(=O)(=O)c1ccc(Cl)s1 | active; 1
53 | CCc1cc2cccc(C)c2nc1SCC(=O)c1ccc(NC(C)=O)cc1 | inactive; 0
54 | Cc1ccccc1-n1c(SCc2ccccn2)nc2n[nH]c(C)c2c1=N | active; 2
55 | CCOC(=S)NC(=O)c1sc2ccccc2c1Cl | inactive; 0
56 | CCNC(=S)Nc1scc(-c2ccccc2)c1C(=O)OCC | inactive; 0
57 | CC12CC3CC(C)(C1)CC(C(=O)NC(=S)N1CCCCC1)(C3)C2 | inactive; 0
58 | CCCCN(CCCC)C(=S)NC(=O)c1ccccc1Cl | inactive; 0
59 | S=C(Nc1ccc(Oc2ccccc2)cc1)NC1CCCC1 | active; 2
60 | Fc1ccc2nc(-c3ccccc3)nc(SCc3nnc(-c4ccccc4)o3)c2c1 | inactive; 0
61 | O=C(COc1ccccc1)NC(=S)Nc1cccc([N+](=O)[O-])c1 | inactive; 0
62 | COC(=O)c1ccc(C(=O)NC(=S)Nc2nc3c(s2)CCCC3)cc1 | inactive; 0
63 | O=C(NC(=S)N1CCCCC1)c1cccs1 | inactive; 0
64 | O=C(NC(=S)N1CCN(c2ccc(C(F)(F)F)cc2[N+](=O)[O-])CC1)c1cccs1 | inactive; 0
65 | CCCN(CCC)C(=S)NC(=O)c1ccc(-c2ccccc2)cc1 | inactive; 0
66 | C=CCNC(=S)Nc1nc2c(cc1C(=O)OCC)CCCC2 | active; 2
67 | COc1cc(/C=C2\SC(=S)NC2=O)ccc1OS(=O)(=O)c1ccccc1 | active; 2
68 | O=c1c2ccccc2[nH]c(=S)n1CCN1CCN(Cc2ccccc2)CC1 | inactive; 0
69 | CC(=O)c1c(C)[nH]c(C(=O)CSc2ncnc3sc(-c4ccccc4)cc23)c1C | inactive; 0
